Drawing on ChEMBL document CHEMBL1154848, “Cytotoxic 3,4-seco-cycloartane triterpenes from the exudate of Gardenia tubifera” (J Nat Prod, 2010), this text covers IC50 for 4 compounds.

Converted amounts (≈) assume the structure as drawn.

The subject of one assay is BT-474. Briefly: Cytotoxicity against human BT474 cells after 3 days by MTT assay. As to conditions: BT-474, 72 h. In kind it is functional, cell-based. The method in brief: (§1)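 Cells grown in RPMI-1640 with 25 mM HEPES, 0.25% (w/v) sodium bicarbonate, 5% (v/v) FBS and 100 µg/mL kanamycin. Freshly trypsinized cells were seeded at 5000 per well and given compound from DMSO-diluted stock. After three days, attached cells were MTT-stained, bound dye was solubilized and absorbance read at 540 nm. IC50 = 50% growth inhibition, averaged over at least six independent determinations.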
As usually defined, the IC50 is the concentration that inhibits the measured activity by half. Lower therefore signals greater potency in that assay. `C=C1C(=O)O[C@@H]2C[C@@H]3[C@]4(CC[C@]5(C)[C@@H]([C@H](C)Cc6cc(C)co6)CC[C@@]35C)C[C@]4(CCC(=O)OC)[C@H]12` [GARDENOIN B] showed an IC50 greater than 5 µg/mL.
`C=C1C(=O)O[C@@H]2[C@H](O)[C@@H]3[C@]4(CC[C@]5(C)[C@@H]([C@H](C)Cc6cc(C)co6)CC[C@@]35C)C[C@]4(CCC(=O)OC)[C@H]12` [GARDENOIN C] came in with a half-maximal inhibitory concentration (IC50) greater than 5 µg/mL.
The compound `C=C1C(=O)O[C@@H]2C[C@@H]3[C@]4(CC[C@]5(C)[C@@H]([C@H](C)Cc6cc(C)co6)CC[C@@]35C)C[C@]4(CCC(=O)O)[C@H]12` [GARDENOIN A] yielded an IC50 greater than 5 µg/mL.
On the same count and under the same terms, as for `C=C(CO)[C@@H]1CC[C@@H]2[C@]3(CC[C@]4(C)[C@@H]([C@H](C)CC=CC(C)(C)O)CC[C@@]24C)C[C@]13CCC(=O)O`, the figure is greater than 5 µg/mL.

System in a further assay: not listed separately
Briefly: Cytotoxicity against human KATO III cells after 3 days by MTT assay. As to conditions: 72 h. It is filed as functional, cell-based, KATO III cell. In short, it runs like this:
as §1
`C=C1C(=O)O[C@@H]2C[C@@H]3[C@]4(CC[C@]5(C)[C@@H]([C@H](C)Cc6cc(C)co6)CC[C@@]35C)C[C@]4(CCC(=O)OC)[C@H]12` [GARDENOIN B] gave an IC50 greater than 5 µg/mL.
Still for that read-out and setting: the result for `C=C1C(=O)O[C@@H]2[C@H](O)[C@@H]3[C@]4(CC[C@]5(C)[C@@H]([C@H](C)Cc6cc(C)co6)CC[C@@]35C)C[C@]4(CCC(=O)OC)[C@H]12` [GARDENOIN C] reads greater than 5 µg/mL.
On the same count and under the same terms, the result for `C=C1C(=O)O[C@@H]2C[C@@H]3[C@]4(CC[C@]5(C)[C@@H]([C@H](C)Cc6cc(C)co6)CC[C@@]35C)C[C@]4(CCC(=O)O)[C@H]12` [GARDENOIN A] reads greater than 5 µg/mL.
On the same count and under the same terms, the result for `C=C(CO)[C@@H]1CC[C@@H]2[C@]3(CC[C@]4(C)[C@@H]([C@H](C)CC=CC(C)(C)O)CC[C@@]24C)C[C@]13CCC(=O)O` reads greater than 5 µg/mL.

System in the next assay: not listed separately
The assay can be described thus: Cytotoxicity against human ChaGo cells after 3 days by MTT assay. In kind it is functional, cell-based. Conditions: 72 h. In short, it runs like this: as §1
`C=C1C(=O)O[C@@H]2C[C@@H]3[C@]4(CC[C@]5(C)[C@@H]([C@H](C)Cc6cc(C)co6)CC[C@@]35C)C[C@]4(CCC(=O)OC)[C@H]12` [GARDENOIN B] returned an IC50 greater than 5 µg/mL.
`C=C1C(=O)O[C@@H]2[C@H](O)[C@@H]3[C@]4(CC[C@]5(C)[C@@H]([C@H](C)Cc6cc(C)co6)CC[C@@]35C)C[C@]4(CCC(=O)OC)[C@H]12` [GARDENOIN C]: it took 4.4 µg/mL (≈ 8.62 µM) to reach half-maximal inhibition (IC50).
On the same count and under the same terms, as for `C=C1C(=O)O[C@@H]2C[C@@H]3[C@]4(CC[C@]5(C)[C@@H]([C@H](C)Cc6cc(C)co6)CC[C@@]35C)C[C@]4(CCC(=O)O)[C@H]12` [GARDENOIN A], the figure is 1.6 µg/mL (≈ 3.33 µM); as for `C=C(CO)[C@@H]1CC[C@@H]2[C@]3(CC[C@]4(C)[C@@H]([C@H](C)CC=CC(C)(C)O)CC[C@@]24C)C[C@]13CCC(=O)O`, greater than 5 µg/mL.

The subject of another assay is SW-620. Briefly: Cytotoxicity against human SW620 cells after 3 days by MTT assay. As to conditions: SW-620, 72 h. In kind it is functional, cell-based. In short, it runs like this:
as §1
Consider `C=C1C(=O)O[C@@H]2C[C@@H]3[C@]4(CC[C@]5(C)[C@@H]([C@H](C)Cc6cc(C)co6)CC[C@@]35C)C[C@]4(CCC(=O)OC)[C@H]12` [GARDENOIN B], for which the IC50 was greater than 5 µg/mL.
`C=C1C(=O)O[C@@H]2[C@H](O)[C@@H]3[C@]4(CC[C@]5(C)[C@@H]([C@H](C)Cc6cc(C)co6)CC[C@@]35C)C[C@]4(CCC(=O)OC)[C@H]12` [GARDENOIN C]: inhibition was half-maximal at 2.5 µg/mL (≈ 4.9 µM) (IC50).
Same read-out and setting: as for `C=C1C(=O)O[C@@H]2C[C@@H]3[C@]4(CC[C@]5(C)[C@@H]([C@H](C)Cc6cc(C)co6)CC[C@@]35C)C[C@]4(CCC(=O)O)[C@H]12` [GARDENOIN A], the figure is greater than 5 µg/mL; as for `C=C(CO)[C@@H]1CC[C@@H]2[C@]3(CC[C@]4(C)[C@@H]([C@H](C)CC=CC(C)(C)O)CC[C@@]24C)C[C@]13CCC(=O)O`, greater than 5 µg/mL.

Another assay has as its system HepG2. The assay can be described thus: Cytotoxicity against human HepG2 cells after 3 days by MTT assay. It is filed as functional, cell-based. Conditions: HepG2, 72 h. In short, it runs like this: as §1
The compound `C=C1C(=O)O[C@@H]2C[C@@H]3[C@]4(CC[C@]5(C)[C@@H]([C@H](C)Cc6cc(C)co6)CC[C@@]35C)C[C@]4(CCC(=O)OC)[C@H]12` [GARDENOIN B] registered an IC50 greater than 5 µg/mL.
Regarding `C=C1C(=O)O[C@@H]2[C@H](O)[C@@H]3[C@]4(CC[C@]5(C)[C@@H]([C@H](C)Cc6cc(C)co6)CC[C@@]35C)C[C@]4(CCC(=O)OC)[C@H]12` [GARDENOIN C], the IC50 was found to be 2.8 µg/mL (≈ 5.48 µM).
Still for that read-out and setting: as for `C=C1C(=O)O[C@@H]2C[C@@H]3[C@]4(CC[C@]5(C)[C@@H]([C@H](C)Cc6cc(C)co6)CC[C@@]35C)C[C@]4(CCC(=O)O)[C@H]12` [GARDENOIN A], the figure is 4.5 µg/mL (≈ 9.36 µM); as for `C=C(CO)[C@@H]1CC[C@@H]2[C@]3(CC[C@]4(C)[C@@H]([C@H](C)CC=CC(C)(C)O)CC[C@@]24C)C[C@]13CCC(=O)O`, greater than 5 µg/mL.
